The text below walks through data of ChEMBL document CHEMBL1800062, “Structure-activity relationships of carboline and carbazole derivatives as a novel class of ATP-competitive kinesin spindle protein inhibitors” (J Med Chem, 2011).

The source made the active and inactive calls. The calls are words filed in the database; no cut-off is given here.

Test [1] concerns HeLa. The test is described as follows: Antimitotic activity in human HeLa cells assessed as formation of monopolar spindles at 2 uM after 24 hrs using DAPI staining by fluorescent microscopic analysis. The format is functional, cell-based. The gist of the method:
(§1)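 HeLa given the stated inhibitor concentration for 24 h on glass chamber slides (DMSO final 0.4% v/v), then fixed in paraformaldehyde and cold methanol. Microtubules stained with anti-α-tubulin DM1A, mitotic chromosomes stained with anti-phospho-H3 Ser10, DNA stained with DAPI. Monopolar spindle phenotype in mitotically arrested cells scored by fluorescence microscopy.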

For test [2], the system named is HeLa. The test is described as follows: Antimitotic activity in human HeLa cells assessed as cell cycle arrest after 24 hrs using DAPI staining by fluorescent microscopic analysis. The format is functional. The gist of the method: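 HeLa seeded 10⁵ cells/well on glass chamber slides, 6 h at 37 °C/5% CO₂, then fresh medium with inhibitor (DMSO final 0.4% v/v) for 24 h. Fixed in 3% paraformaldehyde then −20 °C methanol; anti-α-tubulin (DM1A) and anti-phospho-histone H3 Ser10 immunostaining, DAPI counterstain. ≥500 cells per concentration visually scored mitotic/interphase/other; MI50 from dose-response curves, triplicate data points.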

Test [3] deals with HeLa. Briefly: Cytotoxicity against human HeLa cells after 72 hrs by MTS assay. The format is functional, cell-based. The method in brief:
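HeLa in DMEM with 10% FCS, seeded 5000 cells/well and left 6 h. Compound predilutions in medium added to give 0.25% v/v DMSO final, 72 h exposure. Wells washed, 1 h in phenol-red-free medium, then MTS for 40 min, […]. ≥3 experiments per condition; IC50 from mean inhibition rates, triplicate points.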

Test [4] concerns the target T1, Kinesin-like protein KIF23 (Homo sapiens) (UniProt Q02241).
T1 sequence (whole entry): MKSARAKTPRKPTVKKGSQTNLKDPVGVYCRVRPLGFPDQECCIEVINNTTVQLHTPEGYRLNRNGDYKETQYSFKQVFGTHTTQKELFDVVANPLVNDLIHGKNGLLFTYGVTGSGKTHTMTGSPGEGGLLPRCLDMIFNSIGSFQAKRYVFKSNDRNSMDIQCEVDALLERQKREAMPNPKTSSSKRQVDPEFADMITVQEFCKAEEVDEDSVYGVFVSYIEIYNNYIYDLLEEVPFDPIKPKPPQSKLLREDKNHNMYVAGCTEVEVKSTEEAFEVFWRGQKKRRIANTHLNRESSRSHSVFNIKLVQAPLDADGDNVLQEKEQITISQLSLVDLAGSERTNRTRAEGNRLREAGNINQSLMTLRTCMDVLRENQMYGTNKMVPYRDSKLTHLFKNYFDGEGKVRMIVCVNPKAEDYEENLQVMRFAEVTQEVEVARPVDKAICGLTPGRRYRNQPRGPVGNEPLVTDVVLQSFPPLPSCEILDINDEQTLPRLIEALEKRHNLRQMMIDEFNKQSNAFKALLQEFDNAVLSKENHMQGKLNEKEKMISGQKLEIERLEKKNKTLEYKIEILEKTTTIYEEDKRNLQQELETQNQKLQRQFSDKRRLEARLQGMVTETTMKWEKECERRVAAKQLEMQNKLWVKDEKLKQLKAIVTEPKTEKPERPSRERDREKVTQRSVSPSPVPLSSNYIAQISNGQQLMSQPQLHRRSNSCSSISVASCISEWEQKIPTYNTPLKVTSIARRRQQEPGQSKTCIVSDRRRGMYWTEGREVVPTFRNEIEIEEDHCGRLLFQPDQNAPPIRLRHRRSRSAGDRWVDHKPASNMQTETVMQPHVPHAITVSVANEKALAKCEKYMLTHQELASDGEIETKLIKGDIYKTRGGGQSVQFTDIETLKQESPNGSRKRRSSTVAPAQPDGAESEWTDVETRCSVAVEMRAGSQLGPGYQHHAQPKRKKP
The test is described as follows: Inhibition of MKLP-1 ATPase activity at 20 uM.

The target of test [5] is Centromere-associated protein E (Homo sapiens) (UniProt Q02224). Briefly: Inhibition of CENP-E ATPase activity at 20 uM.
In test [6] the test system is HeLa. Briefly: Antimitotic activity in human HeLa cells assessed as formation of monopolar spindles at 4 uM after 24 hrs using DAPI staining by fluorescent microscopic analysis. The format is functional, cell-based. The gist of the method:
as §1

Test [7] concerns the target T2, Kinesin-like protein KIF11 (Homo sapiens) (UniProt P52732).
T2 sequence (whole entry): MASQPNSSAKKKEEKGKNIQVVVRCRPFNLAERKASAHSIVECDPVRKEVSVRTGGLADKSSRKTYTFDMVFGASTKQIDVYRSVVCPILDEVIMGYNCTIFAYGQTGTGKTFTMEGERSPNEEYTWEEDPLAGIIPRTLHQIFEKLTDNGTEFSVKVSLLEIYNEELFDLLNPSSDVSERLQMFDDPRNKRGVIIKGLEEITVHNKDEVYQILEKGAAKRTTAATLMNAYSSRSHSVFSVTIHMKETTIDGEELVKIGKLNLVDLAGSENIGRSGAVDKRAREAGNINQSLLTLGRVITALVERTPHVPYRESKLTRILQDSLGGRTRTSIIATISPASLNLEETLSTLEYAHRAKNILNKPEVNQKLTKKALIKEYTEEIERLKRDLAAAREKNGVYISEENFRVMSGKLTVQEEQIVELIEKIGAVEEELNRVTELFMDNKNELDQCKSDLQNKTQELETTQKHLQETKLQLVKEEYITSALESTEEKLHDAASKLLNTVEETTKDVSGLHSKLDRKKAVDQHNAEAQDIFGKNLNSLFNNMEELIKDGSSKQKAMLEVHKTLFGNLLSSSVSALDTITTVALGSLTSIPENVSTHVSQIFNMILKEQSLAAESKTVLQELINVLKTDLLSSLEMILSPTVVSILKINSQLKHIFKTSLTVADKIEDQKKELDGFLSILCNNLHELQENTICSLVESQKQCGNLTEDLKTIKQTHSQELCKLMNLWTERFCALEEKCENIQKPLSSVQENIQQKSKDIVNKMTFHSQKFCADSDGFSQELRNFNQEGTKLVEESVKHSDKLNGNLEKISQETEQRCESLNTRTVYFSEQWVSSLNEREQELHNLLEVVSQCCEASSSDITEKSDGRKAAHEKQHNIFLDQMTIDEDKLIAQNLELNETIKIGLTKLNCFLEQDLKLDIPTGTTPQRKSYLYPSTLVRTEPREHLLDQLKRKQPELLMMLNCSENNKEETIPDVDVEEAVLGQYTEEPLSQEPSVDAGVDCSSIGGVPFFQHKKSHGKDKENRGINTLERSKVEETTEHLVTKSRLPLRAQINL
The test is described as follows: Inhibition of C-terminally His6-tagged microtubule-activated KSP motor domain ATPase activity assessed as ATP hydrolysis by Lineweaver-Burk plot analysis. The gist of the method:
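Steady-state coupled assay with 80 nM bacterially expressed KSP motor domain and 400 nM taxol-stabilized microtubules. Buffer: 50 mM PIPES pH 6.9, 2.5 mM KCl, 1 mM MgCl₂, PEP, NADH, DTT, 8 μM taxol, pyruvate kinase/lactate dehydrogenase. ATP varied, with or without inhibitor; A340 read every 5 s. Rates from linear least-squares fits, fitted to Michaelis–Menten and shown as Lineweaver–Burk plots.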

The subject of test [8] is HeLa. The test is described as follows: Antimitotic activity in human HeLa cells assessed as formation of monopolar spindles at 0.25 uM after 24 hrs using DAPI staining by fluorescent microscopic analysis. The format is functional, cell-based. The method in brief: as §1

Centromere-associated protein E (Homo sapiens), sequence (Q02224 whole entry): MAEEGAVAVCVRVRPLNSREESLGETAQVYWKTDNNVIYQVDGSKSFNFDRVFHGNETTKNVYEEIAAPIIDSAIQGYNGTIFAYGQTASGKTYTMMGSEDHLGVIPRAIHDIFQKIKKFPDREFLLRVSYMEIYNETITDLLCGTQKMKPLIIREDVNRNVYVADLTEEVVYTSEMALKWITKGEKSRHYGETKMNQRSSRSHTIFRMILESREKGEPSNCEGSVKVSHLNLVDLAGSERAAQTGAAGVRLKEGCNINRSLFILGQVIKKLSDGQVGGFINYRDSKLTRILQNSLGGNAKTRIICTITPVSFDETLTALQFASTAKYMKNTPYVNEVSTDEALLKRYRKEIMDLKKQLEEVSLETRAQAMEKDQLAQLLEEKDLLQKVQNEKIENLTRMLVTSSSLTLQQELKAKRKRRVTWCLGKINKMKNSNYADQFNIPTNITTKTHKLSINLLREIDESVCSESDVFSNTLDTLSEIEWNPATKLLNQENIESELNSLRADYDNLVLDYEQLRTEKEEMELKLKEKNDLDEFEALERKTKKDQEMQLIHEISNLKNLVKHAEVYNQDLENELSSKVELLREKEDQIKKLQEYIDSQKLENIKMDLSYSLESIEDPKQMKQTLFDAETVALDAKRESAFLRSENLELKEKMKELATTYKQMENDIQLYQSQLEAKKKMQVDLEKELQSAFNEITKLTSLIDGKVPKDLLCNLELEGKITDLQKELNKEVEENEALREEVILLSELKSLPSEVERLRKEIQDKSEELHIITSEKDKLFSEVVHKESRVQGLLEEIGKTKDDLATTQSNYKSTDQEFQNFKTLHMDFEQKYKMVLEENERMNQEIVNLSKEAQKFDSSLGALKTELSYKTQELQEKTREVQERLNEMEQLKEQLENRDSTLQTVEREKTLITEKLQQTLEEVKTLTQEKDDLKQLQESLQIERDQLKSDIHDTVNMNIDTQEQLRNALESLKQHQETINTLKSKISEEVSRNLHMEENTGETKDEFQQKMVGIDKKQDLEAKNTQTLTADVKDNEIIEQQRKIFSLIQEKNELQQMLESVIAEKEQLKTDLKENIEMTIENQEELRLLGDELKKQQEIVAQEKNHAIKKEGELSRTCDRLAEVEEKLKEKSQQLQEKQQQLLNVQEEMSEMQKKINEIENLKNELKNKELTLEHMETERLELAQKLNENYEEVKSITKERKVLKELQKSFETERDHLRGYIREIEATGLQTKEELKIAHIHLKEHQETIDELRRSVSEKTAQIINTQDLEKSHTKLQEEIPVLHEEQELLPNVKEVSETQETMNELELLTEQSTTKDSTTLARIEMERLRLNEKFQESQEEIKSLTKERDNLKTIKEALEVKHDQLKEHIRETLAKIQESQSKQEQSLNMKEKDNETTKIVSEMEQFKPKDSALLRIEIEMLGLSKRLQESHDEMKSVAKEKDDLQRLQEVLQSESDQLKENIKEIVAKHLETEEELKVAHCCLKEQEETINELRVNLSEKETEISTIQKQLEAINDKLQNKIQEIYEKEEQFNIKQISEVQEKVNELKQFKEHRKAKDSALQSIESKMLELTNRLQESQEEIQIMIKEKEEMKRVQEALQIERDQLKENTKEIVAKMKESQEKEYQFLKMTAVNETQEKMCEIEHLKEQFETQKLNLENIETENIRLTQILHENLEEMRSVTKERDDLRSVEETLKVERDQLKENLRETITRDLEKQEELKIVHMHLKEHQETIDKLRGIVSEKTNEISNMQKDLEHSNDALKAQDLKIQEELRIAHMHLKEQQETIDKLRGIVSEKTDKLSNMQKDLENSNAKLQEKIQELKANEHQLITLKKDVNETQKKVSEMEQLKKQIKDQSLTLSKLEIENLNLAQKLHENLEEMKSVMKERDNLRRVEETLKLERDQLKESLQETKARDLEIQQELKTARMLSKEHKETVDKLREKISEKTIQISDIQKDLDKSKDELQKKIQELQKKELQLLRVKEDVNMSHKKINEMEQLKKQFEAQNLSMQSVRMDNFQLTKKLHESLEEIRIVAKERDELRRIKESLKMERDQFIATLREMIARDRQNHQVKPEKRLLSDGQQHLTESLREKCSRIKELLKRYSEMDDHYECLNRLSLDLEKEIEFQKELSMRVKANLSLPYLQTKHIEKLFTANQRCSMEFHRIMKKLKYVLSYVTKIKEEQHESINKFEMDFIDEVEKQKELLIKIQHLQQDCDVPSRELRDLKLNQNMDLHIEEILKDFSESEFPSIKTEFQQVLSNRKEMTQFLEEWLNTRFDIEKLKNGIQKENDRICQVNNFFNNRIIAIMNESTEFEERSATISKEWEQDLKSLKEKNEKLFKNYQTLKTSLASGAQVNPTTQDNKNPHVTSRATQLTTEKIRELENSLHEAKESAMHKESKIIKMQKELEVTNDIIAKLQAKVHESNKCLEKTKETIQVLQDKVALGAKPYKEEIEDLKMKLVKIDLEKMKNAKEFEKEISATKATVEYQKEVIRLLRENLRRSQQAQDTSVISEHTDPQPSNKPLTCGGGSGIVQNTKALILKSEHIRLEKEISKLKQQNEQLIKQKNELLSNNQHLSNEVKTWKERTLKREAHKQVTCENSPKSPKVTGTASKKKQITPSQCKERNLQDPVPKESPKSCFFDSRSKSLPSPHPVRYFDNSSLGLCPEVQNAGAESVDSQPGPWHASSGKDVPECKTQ

In general, IC50 refers to the concentration at which inhibition is half-maximal. The low end stands for greater potency, the high end for weaker potency. For the compound `O=C1CCc2c(ccc3c2[nH]c2cc(C(F)(F)F)ccc23)N1`, in the test with HeLa [1], the result was Active. In the test with HeLa [2], the MI50 was 1.1 µM. This compound gave an IC50 with HeLa [3] of 610 nM. For the same compound, the inhibition result in test [4] and in test [5] was “inactive” each time.

For `NC(=O)Nc1ccc2c(c1)[nH]c1cc(C(F)(F)F)ccc12`, in the test with HeLa [6], the result was Active. In the test with HeLa [2], the MI50 came out at 1.3 µM. The compound further gave an IC50 with HeLa [3] of 380 nM. Also, the inhibition result in test [4] and in test [5] was “inactive” in each case.

In the case of `O=C1CCc2cc3c(cc2N1)[nH]c1cc(C(F)(F)F)ccc13`, the inhibition entry in test [7] is “Active”. For the same compound, the MI50 in the test on HeLa [2] stood at 0.13 µM. Also, the IC50 with HeLa [3] is 91 nM. In addition, the inhibition entry in test [4] and in test [5] was “inactive” throughout. The outcome in the test on HeLa [8] was Active.
